ChEMBL document CHEMBL4819012, “Discovery of novel 2-aryl-3-sulfonamido-pyridines (HoAns) as microtubule polymerization inhibitors with potent antitumor activities” (Eur J Med Chem, 2021)

Experiments:
[1] = Toxicity against Athymic nude mouse xenografted with SW-620 cells assessed as toxicity in lung at 25 mg/kg per two days, po measured after 20 days by H and E staining method; format: organism-based; conditions: in vivo, 480 h, time 20 day
Summary of the method: (§1)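 At the end of the 20-day oral SW620 xenograft study (25 mg/kg every 2 days, n = 6), heart, liver, spleen, lung and kidney were fixed in 4% paraformaldehyde and embedded in paraffin. 4 μm sections stained with Mayer hematoxylin 5 min and eosin-phloxine 2 min, then examined by light microscopy.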

SW-620 [2] = experiment: Induction of cell cycle arrest in human SW-620 cells assessed as accumulation of cells in G1 phase at 0.5 uM measured after 24 hrs by PI staining based flow cytometry method (reference value: 40.06%); format: functional
[3] = Toxicity against Athymic nude mouse xenografted with SW-620 cells assessed as toxicity in kidney at 25 mg/kg per two days, po measured after 20 days by H and E staining method; format: organism-based; conditions: in vivo, 480 h, time 20 day; summary of the method: as §1
PANC-1 = experiment: Induction of cell cycle arrest in human PANC-1 cells assessed as accumulation of cells in S phase at 0.5 uM measured after 24 hrs by PI staining based flow cytometry method (reference value: 65%); format: functional
RKO [4] = experiment: Induction of cell cycle arrest in human RKO cells assessed as accumulation of cells in S phase at 0.5 uM measured after 24 hrs by PI staining based flow cytometry method (reference value: 49.66%); format: functional
SW-620 [5] = experiment: Induction of cell cycle arrest in human SW-620 cells assessed as accumulation of cells in G2 phase at 0.5 uM measured after 24 hrs by PI staining based flow cytometry method (reference value: 13.83%); format: functional
[6] = Toxicity against Athymic nude mouse xenografted with SW-620 cells assessed as toxicity in liver at 25 mg/kg per two days, po measured after 20 days by H and E staining method; format: organism-based; conditions: in vivo, 480 h, time 20 day; summary of the method: as §1
RKO [7] = experiment: Antiproliferative activity against human RKO cells assessed as inhibition of cell proliferation measured after 24 hrs by crystal violet staining based colony-formation assay; format: functional; conditions: dose 0.125-1 µM
Summary of the method: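 RKO or SW620 cells plated at 1000 cells/well overnight, exposed to 0.125–1 µM for 24 h, then grown 10 days in fresh medium. Colonies fixed in methanol 15 min, stained with 0.1% crystal violet 30 min, photographed; colonies of more than 50 cells counted.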

Question: For `COc1ccc(S(=O)(=O)Nc2cccnc2-c2ccc(C#N)c(F)c2)cc1`, which Activity [1] is on record?
Answer: The Activity was “Non-Toxic”.

Question: And the Activity (SW-620 [2])?
Answer: The Activity was 38.03%.

Question: What about the Activity [3] of the same compound?
Answer: The Activity was “Non-Toxic”.

Question: And the Activity (PANC-1)?
Answer: The Activity was 50.11%.

Question: What about the Activity (RKO [4]) of the same compound?
Answer: The Activity was 46.37%.

Question: What about the Activity (SW-620 [5]) of the same compound?
Answer: Its Activity is 14.44%.

Question: What about the Activity [6] of the same compound?
Answer: The Activity was “Non-Toxic”.

Question: What about the Activity (RKO [7]) of the same compound?
Answer: Its Activity is “Dose-Dependent Effect”.
